# HSP90 inh = HSP90 refolding inhibition in rabbit reticulocyte lysate. luciferase refolding luminescence, 3 h. inhibition, % at 5.6 µM. actives 0.91% (n = 290,000). AID 1789;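 active means inhibition above the screen-wide mean plus 3 SD, computed separately per campaign, cut at about 16% in these data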;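 further: 0% = DMSO wells and 100% = 60 µM geldanamycin wells; inhibitors lower the luminescence because luciferase stays unfolded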
# STAT3 activator = activators of IL-6 induced STAT3 signaling | U3A cells, IL-6 STAT3-luciferase reporter, luminescence; 100% = signal with IL-6 EC80 alone | activation (% of control), % at 5.6 µM | actives 0.91% (n = 190,000) | AID 871;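 active means activation above the screen-wide mean of compound activation plus 3 SD, cut at about 130% in these data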;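 further: 0% = background luminescence of wells with medium and substrate only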
#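 Test system: human U3A cells carrying STAT3-luciferase construct; control set: IL-6-only wells as 100% reference; timing: compound pre-incubation 1 h before IL-6, then 6 h stimulation at 37 °C; also added: IL-6 stimulus at 33 ng/mL final; evaluation: % activation versus median of IL-6-stimulated wells; detection: reporter luminescence signal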
# STAT3 inh = STAT3 signaling inhibition; inhibition, % at 5.5 µM; U3A cells, IL-6 STAT3-luciferase reporter, luminescence; host cell line lacks STAT1; actives 0.89% (n = 190,000); AID 862;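 active means inhibition above the mean inhibition across all screened compounds plus 3 SD, cut at about 44% in these data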;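 further: 0% = DMSO only wells and 100% = 100 µM nifuroxazide control wells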
# STAT1 inh = inhibitors of IFN-gamma induced STAT1 signaling. AID 920. actives 0.35% (n = 200,000). NIH 3T3 STAT1-luciferase reporter, luminescence. inhibition, % at 5.5 µM;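 active means inhibition above a set limit, the mean inhibition across all tested compounds plus 3 SD, cut at about 34% in these data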;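 further: 0% = IFN-gamma with DMSO and 100% = IFN-gamma with 300 µM nifuroxazide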
# * marks the source's active call; other numbers are inactive results; . = no result shown. Shown are actives, neighbours in structure and some others; about 2% of the full set was active somewhere.
SMILES,HSP90 inh,STAT3 activator,STAT3 inh,STAT1 inh
Cc1nn(C(=O)N(C)C)c(C)c1CN1C(=O)c2ccccc2C1=O,-3.3,.,.,.
C[C@@]12C(=O)N(CC3CC3)CC(=O)N1[C@H](C1CC1)[C@@H]1C(=O)N(c3ccccc3)C(=O)[C@@H]12,-4.7,.,.,.
COc1ccc(Nc2ccccc2NC(=O)c2ccccc2Br)cc1,2.9,.,.,.
CCn1c2c(c3cc(C(=O)O)ccc31)CCCC2=O,1.9,107.1,-5.3,-1.9
NNc1nc2sc3c(c2c(=O)n1Cc1ccccc1)CCC3,3.5,.,.,.
NC(=S)N/N=C/c1ccccc1,4.8,90.1,7.0,9.1
Cc1nn(-c2nc3ccccc3[nH]2)c(=O)c2ccccc12,98.8*,7.7,111.6*,97.2*
CCN(CC)CCNc1cc(C)c(C#N)c2nc3ccccc3n12,2.8,.,.,.
Cc1cccnc1NC(=O)c1c(O)c2ccccc2n(C)c1=O,4.4,133.1*,-39.1,-5.1
CS(=O)(=O)c1ccc(C(=O)N2CCN(Cc3ccccc3)CC2)cc1,1.8,98.7,7.3,-5.2
Cn1nc(-c2ccccn2)nc2c(=O)n(C)c(=O)nc1-2,86.6*,.,.,.
O=C(CCN1CCCCO1)N1CCCC(Nc2cccc(F)c2)C1 (configuration not stated),-3.0,.,.,.
CSc1ccccc1-c1nnc(-c2ccc(Cl)cc2Cl)o1,2.2,92.9,15.8,-25.1
O=C(O/N=C1/CCSc2ccccc21)c1ccc(F)cc1,-1.0,134.8*,-37.7,-4.0
O=S(=O)(c1ccc2c(c1)OCCO2)N1CCN(c2ncnc3sccc23)CC1,1.5,50.7,60.7*,38.3*
COc1cc([N+](=O)[O-])ccc1N/C=C/C(=O)c1cccs1,13.9,43.9,72.9*,46.8*
COc1cccc(-c2[nH]nc3c2C(c2ccsc2)C(C#N)=C(N)O3)c1 (configuration not stated),16.3*,104.4,4.7,15.2
C#CCOCCOCCOCCNc1nc(N2CCN(C(=O)[C@H](Cc3ccc(O)cc3)n3cc([C@@H](N)C(C)CC)nn3)CC2)nc(N2CCN(C(=O)[C@H](CCCCN)n3cc([C@@H](N)CC(C)C)nn3)CC2)n1 (some centres not stated),-1.5,.,.,-2.8
CCOC(=O)c1sc(=NC(=O)c2ccc(Cl)s2)n(C)c1C,6.8,136.8*,-46.6,-53.9
Cc1ccc(CC2S/C(=C(/C#N)C(=O)NCc3ccco3)N(c3ccccc3)C2=O)cc1 (configuration not stated),-0.5,96.5,13.8,0.4
CN(C)C(=O)CSc1nc(-c2cccs2)c(-c2cccs2)[nH]1,-2.1,.,.,.
Cc1cccc(C(=O)Nc2c(C(=O)N(C)C)cnn2-c2ccccc2)c1,1.3,.,.,.
COC(=O)C1=C(NC(=O)c2ccc(C)c(C)c2)CCS1,-1.7,133.8*,-32.2,-2.5
O=C(O)c1cnc(-c2ccccc2)nc1Sc1ccccc1Cl,-3.3,134.6*,-39.7,-3.3
Cc1ccc(N=Nc2[nH]c3ccccc3c2O)cc1,-4.0,170.9*,-66.0,-32.4
SMILES,HSP90 inh,STAT3 activator,STAT3 inh,STAT1 inh
Cc1ccnc(SCC(=O)N2CCN(C(c3ccccc3)c3ccccc3)CC2)n1,16.2*,98.5,5.2,-2.8
Cc1ccc(C(=O)Nc2ncc3c(Cl)cccc3n2)cc1,1.8,47.9,63.1*,-14.7
Cc1ccc(CN2CC(C(=O)NCCCSc3ccccc3)CC2=O)cc1 (configuration not stated),0.7,.,.,.
Cc1nnc(NC(=O)CSc2cn(CCNC(=O)c3ccccc3)c3ccccc23)s1,13.0,104.0,0.5,-7.0
CCCCCCCCCC[n+]1cccc2c3ccccc3ccc21,1.7,28.6,87.2*,50.8*
COC(=O)c1sc(NC(=O)c2cc(-c3ccccc3)nc3ccccc23)c(C#N)c1C,3.9,61.7,48.7*,7.2
NC(=O)CSc1nnc(Cn2cnc3ccccc32)o1,1.6,99.5,6.9,7.8
Cc1cc2n(n1)C(c1c[nH]c3ccccc13)Nc1ccccc1-2 (configuration not stated),-1.8,138.7*,-40.8,3.0
NS(=O)(=O)c1ccc(CCNC(=O)Cc2ccccc2[N+](=O)[O-])cc1,1.3,133.2*,-29.5,5.6
CC(C)NC(=O)c1ccc(CN2CCC(Cc3ccccc3)CC2)cc1,0.3,.,.,.
COc1cccc(/C=N/Nc2ccc(C(=O)O)cc2)c1O,95.2*,15.0,100.1*,90.8*
O=C1c2cccc(Cl)c2C(=O)c2c1cccc2N1CCCC1,-0.9,137.0*,-29.1,7.5
Cc1cc(C)n(-c2ccc(C(=O)OCC(=O)Nc3cc(Cl)ccc3[N+](=O)[O-])cc2)n1,-3.4,134.3*,-40.7,0.4
CCC(CC)C(=O)c1c[nH]c(C(=O)NCc2ccncc2)c1,1.9,96.8,6.0,6.5

# High-throughput results as filed in PubChem.
